Values after ≈ are worked out from the molar mass of the structure shown. Active and inactive are the calls of the source. The rule behind the calls is not given here.
How the values were obtained:
[1] = system: Staphylococcus aureus; assay: Antibacterial activity against Staphylococcus aureus ATCC 25923 by serial dilution method; format: functional
[2] = system: Escherichia coli; assay: Antibacterial activity against Escherichia coli ATCC 35218 by serial dilution method; format: functional
[3] = system: PBMC; assay: Cytotoxicity against human PBMC cells by MTT assay; format: cell-based
[4] = system: Artemia salina; assay: Toxicity against freshly hatched nauplii of brine shrimp after 24 hrs; format: organism-based; conditions: in vivo
[5] = system: PBMC; assay: Cytotoxicity against human phytohemagglutininin-stimulated PBMC cells assessed as growth inhibition by MTT assay; format: cell-based
[6] = Cytotoxicity against human Fem-X cells assessed as decrease in total cellular protein by kenacid blue R binding method; format: functional, cell-based
[7] = system: K562; assay: Cytotoxicity against human K562 cells by MTT assay; format: functional, cell-based
[8] = system: HeLa; assay: Cytotoxicity against human HeLa cells assessed as decrease in total cellular protein by kenacid blue R binding method; format: functional, cell-based
[9] = system: LOX IMVI; assay: Cytotoxicity against human LOXIMVI cells after 48 hrs by sulforhodamine B assay; format: functional
Procedure, shortened: (§1)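 Tested at NIH-NCI against the 60 human tumor cell line panel. Each line was exposed to at least five concentrations for 48 h. Growth and survival were read by the sulforhodamine test.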

[10] = Cytotoxicity against human colon cancer cells after 48 hrs by sulforhodamine B assay; format: functional; conditions: Cancer cell lines; procedure, shortened: as §1
[11] = system: RXF 393; assay: Cytotoxicity against human RXF393 cells after 48 hrs by sulforhodamine B assay; format: functional; conditions: RXF 393, 48 h; procedure, shortened: as §1
[12] = system: MCF7; assay: Cytotoxicity against human MCF7 cells after 48 hrs by sulforhodamine B assay; format: functional; conditions: MCF7, 48 h; procedure, shortened: as §1
[13] = Cytotoxicity against human CNS cancer cells after 48 hrs by sulforhodamine B assay; format: functional; conditions: Cancer cell lines; procedure, shortened: as §1
[14] = system: IGROV-1; assay: Cytotoxicity against human IGROV1 cells after 48 hrs by sulforhodamine B assay; format: functional; conditions: IGROV-1, 48 h; procedure, shortened: as §1
[15] = system: MDA-MB-435; assay: Cytotoxicity against human MDA-MB-435 cells after 48 hrs by sulforhodamine B assay; format: functional; conditions: MDA-MB-435, 48 h; procedure, shortened: as §1
[16] = system: CCRF-CEM; assay: Cytotoxicity against human CCRF-CEM cells after 48 hrs by sulforhodamine B assay; format: functional; procedure, shortened: as §1
[17] = system: HOP-92; assay: Cytotoxicity against human HOP92 cells after 48 hrs by sulforhodamine B assay; format: functional; conditions: HOP-92, 48 h; procedure, shortened: as §1
[18] = system: NCI-H23; assay: Cytotoxicity against human NCI-H23 cells after 48 hrs by sulforhodamine B assay; format: functional; conditions: NCI-H23, 48 h; procedure, shortened: as §1
[19] = system: K562; assay: Cytotoxicity against human K562 cells after 48 hrs by sulforhodamine B assay; format: functional; conditions: K562, 48 h; procedure, shortened: as §1
[20] = system: SK-MEL-2; assay: Cytotoxicity against human SK-MEL-2 cells after 48 hrs by sulforhodamine B assay; format: functional; conditions: SK-MEL-2, 48 h; procedure, shortened: as §1
[21] = system: RPMI-8226; assay: Cytotoxicity against human RPMI8226 cells after 48 hrs by sulforhodamine B assay; format: functional; conditions: RPMI-8226, 48 h; procedure, shortened: as §1
[22] = Cytotoxicity against human prostate cancer cells after 48 hrs by sulforhodamine B assay; format: functional; conditions: Cancer cell lines; procedure, shortened: as §1
[23] = system: MOLT-4; assay: Cytotoxicity against human MOLT4 cells after 48 hrs by sulforhodamine B assay; format: functional; conditions: MOLT-4, 48 h; procedure, shortened: as §1
[24] = system: T47D; assay: Cytotoxicity against human T47D cells after 48 hrs by sulforhodamine B assay; format: functional; procedure, shortened: as §1
[25] = system: Human immunodeficiency virus; assay: Antiviral activity against HIV infected in human T4 lymphocytes assessed as protection from HIV-induced cytopathogenicity at 2 uM; format: functional
[26] = Cytotoxicity against human T4 lymphocytes

Row | Compound | MIC [1] | MIC [2] | IC50 [3] [µM] | LC50 [4] | IC50 [5] [µM] | IC50 [6] [µM] | IC50 [7] [µM] | IC50 [8] [µM] | other results
1 | C[C@H]1c2cccc(O)c2C(=O)C2=C(O)[C@]3(O)C(=O)C(C(N)=O)=C(O)[C@@H](N(C)C)[C@@H]3[C@@H](O)[C@@H]21.O [DOXYCYCLINE] | 4 mg/L | 2 mg/L |  |  |  |  |  |  | 
2 | CC1=CCC[C@H]2[C@](C)(Cc3cc(O)ccc3O)[C@@H](C)CC[C@]12C [AVAROL] | 12.5 mg/L (≈ 39.7 µM) | inactive | 3 | 0.18 ppm | 3.2 | 21.7 | 7.3 | 19.7 | 
3 | CC1=CCC[C@H]2[C@](C)(CC3=CC(=O)C=C(Sc4ccccc4)C3=O)[C@@H](C)CC[C@]12C | 12.5 mg/L (≈ 29.7 µM) | inactive |  | 32.33 ppm |  | 41.5 | 17.4 | 54.8 | 
4 | CC1CCC[C@H]2[C@](C)(CC3=CC(=O)C(Cl)=CC3=O)[C@@H](C)CC[C@]12C (stereo not given in full) | 50 mg/L (≈ 143 µM) | 25 mg/L (≈ 71.7 µM) |  | 0.65 ppm |  | 32.2 | 11.2 | 34.1 | 
5 | CC1=CCC[C@H]2[C@](C)(CC3=CC(=O)C(SC(C)C)=CC3=O)[C@@H](C)CC[C@]12C | inactive | inactive |  | 0.44 ppm |  | 86 | 47.5 | 67 | 
6 | COC1=CC(=O)C=C(C[C@]2(C)[C@@H](C)CC[C@]3(C)C(C)=CCC[C@@H]23)C1=O | 25 mg/L (≈ 73 µM) | 50 mg/L (≈ 146 µM) | 5.9 | 0.02 ppm | 5.5 | 9.8 | 2.1 | 13.3 | 
7 | CNC1=CC(=O)C(C[C@]2(C)[C@@H](C)CC[C@]3(C)C(C)=CCC[C@@H]23)=CC1=O | inactive | inactive | > 100 | 0.34 ppm | > 100 | 2.4 | 9.3 | 12.6 | 
8 | CCCCCCCCSC1=CC(=O)C(C[C@]2(C)[C@@H](C)CC[C@]3(C)C(C)=CCC[C@@H]23)=CC1=O | inactive | 25 mg/L (≈ 54.7 µM) |  | Not Active |  | > 100 | > 100 | > 100 | 
9 | CC1=CCC[C@H]2[C@](C)(CC3=CC(=O)C4=C(SCCS4)C3=O)[C@@H](C)CC[C@]12C | inactive | 100 mg/L (≈ 248 µM) |  | 2045 ppm |  | 75 | 91 | > 100 | GI50 [9]: 11.2 µM; GI50 [10]: > 10 µM; GI50 [11]: 18.6 µM; GI50 [12]: 20.4 µM; GI50 [13]: > 10 µM; GI50 [14]: 32.4 µM; GI50 [15]: 8.13 µM; GI50 [16]: 11 µM; GI50 [17]: 31.6 µM; GI50 [18]: 13.2 µM; GI50 [19]: 20 µM; GI50 [20]: 1.7 µM; GI50 [21]: 14.1 µM; GI50 [22]: > 10 µM; GI50 [23]: 21.4 µM; GI50 [24]: > 100 µM
10 | CC1=CCC[C@H]2[C@](C)(CC3=CC(=O)C(SC(C)(C)C)=CC3=O)[C@@H](C)CC[C@]12C | 50 mg/L (≈ 125 µM) | inactive | 21.7 | 0.89 ppm | 20.8 | 38 | 25.7 | 37 | 
11 | CC1=CCC[C@H]2[C@](C)(CC3=CC(=O)C(Sc4ccccc4)=CC3=O)[C@@H](C)CC[C@]12C | 12.5 mg/L (≈ 29.7 µM) | inactive | 9.9 | 30.21 ppm | 11.2 | 42.5 | 15.2 | 45 | GI50 [9]: 13.5 µM; GI50 [10]: > 10 µM; GI50 [11]: 16.2 µM; GI50 [12]: 22.4 µM; GI50 [13]: > 10 µM; GI50 [14]: 16.2 µM; Activity [25]: 12.5%; GI50 [15]: 17 µM; GI50 [16]: 3.89 µM; GI50 [17]: 17 µM; GI50 [18]: 14.8 µM; GI50 [19]: 19.5 µM; GI50 [20]: 20 µM; GI50 [21]: 20.4 µM; Activity [26]: Toxic; GI50 [22]: > 10 µM; GI50 [23]: 2.57 µM; GI50 [24]: 20.4 µM
12 | CC1=CCC[C@H]2[C@](C)(CC3=CC(=O)C=CC3=O)[C@@H](C)CC[C@]12C [AVARONE] | 6.25 mg/L (≈ 20 µM) | 25 mg/L (≈ 80 µM) | 4.8 | 0.14 ppm | 4.5 | 23.9 | 4.9 | 26.8 | 
13 | CCCSC1=CC(=O)C(C[C@]2(C)[C@@H](C)CC[C@]3(C)C(C)=CCC[C@@H]23)=CC1=O | 50 mg/L (≈ 129 µM) | inactive |  | 0.2 ppm |  | 89.5 | 45.5 | 97 | 
14 | CC1=CCC[C@H]2[C@](C)(CC3=CC(=O)C(SCC(C)C)=CC3=O)[C@@H](C)CC[C@]12C | 50 mg/L (≈ 125 µM) | 25 mg/L (≈ 62.4 µM) |  | 0.17 ppm |  | 89.5 | 39 | 98 | GI50 [9]: 4.07 µM; GI50 [10]: > 10 µM; GI50 [11]: 6.76 µM; GI50 [12]: 7.24 µM; GI50 [13]: > 10 µM; GI50 [14]: 10 µM; Activity [25]: 28.5%; GI50 [15]: 15.5 µM; GI50 [16]: 1.35 µM; GI50 [17]: 4.79 µM; GI50 [18]: 5.5 µM; GI50 [19]: 4.47 µM; GI50 [20]: 20.9 µM; GI50 [21]: 3.8 µM; Activity [26]: Toxic; GI50 [22]: > 10 µM; GI50 [23]: 2.29 µM; GI50 [24]: 2.63 µM
15 | CCCCSC1=CC(=O)C(C[C@]2(C)[C@@H](C)CC[C@]3(C)C(C)=CCC[C@@H]23)=CC1=O | 25 mg/L (≈ 62.4 µM) | inactive |  | 0.92 ppm |  | 24.4 | 12.5 | 25.1 | 

Reference: ChEMBL document CHEMBL1154824, “Synthesis and biological activity of derivatives of the marine quinone avarone” (Eur J Med Chem, 2010)
